Measured values from different studies.
Effect on: enzyme activity
Action: inhibitor
PARP10: Protein mono-ADP-ribosyltransferase PARP10 (PARP10, Homo sapiens, UniProt Q53GL7)
HDAC1: Histone deacetylase 1 (HDAC1, Homo sapiens, UniProt Q13547)
HDAC8: Histone deacetylase 8 (HDAC8, Homo sapiens, UniProt Q9BY41)
Seed linoleate 13S-lipoxygenase-1: Seed linoleate 13S-lipoxygenase-1 (Glycine max, UniProt P08170)

O=c1[nH]c2c(nnn2Cc2ccccc2)c2ccc(F)cc12
IC50 (PARP10): 933 nM

O=C(NO)c1ccc(Cn2cnc3c(Nc4cccc([N+](=O)[O-])c4)ncnc32)cc1
IC50 (HDAC1; fluorescence): 148 nM

O=c1[nH]c2c(nnn2Cc2c(F)c(F)c(F)c(F)c2F)c2ccc(F)cc12
IC50 (PARP10): > 10000 nM

COc1ccc(N(Cc2nc(-c3cccc(Cl)c3)cs2)C(=O)CCCCCC(=O)NO)cc1
IC50 (HDAC1): 4.9 nM

Cc1ccc(Cn2nnc3c4ccc(C(F)(F)F)cc4c(=O)[nH]c32)cc1
IC50 (PARP10): > 10000 nM

NC/C(=C\F)COc1cccc(Cn2c(=S)[nH]c(=O)c3[nH]cnc32)c1
IC50 (Protein-lysine 6-oxidase (Homo sapiens, UniProt P28300)): > 30000 nM

Cc1ccc(S(=O)(=O)NNc2ccc([N+](=O)[O-])cc2[N+](=O)[O-])cc1
IC50 (Polyunsaturated fatty acid 5-lipoxygenase (ALOX5, Homo sapiens, UniProt P09917)): 1330 nM

COc1cccc(Cn2nnc3c4ccccc4c(=O)[nH]c32)c1
IC50 (PARP10): 219 nM

CC(C)COc1ccc(N(Cc2nc(-c3ccccc3)cs2)C(=O)CCCCCC(=O)NO)cc1
IC50 (HDAC1): 2.6 nM

c1c(N2CCCC2)nc(N2CCCC2)nc1N1CCNCC1
IC50 (Caspase-5 (CASP5, Homo sapiens, UniProt P51878); with preincubation): 138 nM

O=C(NO)c1ccc(Cn2cnc3c(Nc4ccc(F)c(Cl)c4)ncnc32)cc1
IC50 (HDAC8): 154 nM

O=C(CCCCCC(=O)N(Cc1nc(-c2ccccc2)cs1)c1ccc(OCc2ccc(F)cc2)cc1)NO
IC50 (HDAC1): 3.8 nM

COc1ccc(Nc2ncnc3c2ncn3Cc2ccc(C(=O)NO)cc2)cc1
IC50 (HDAC8): 112 nM

COc1ccc(N(Cc2csc(-c3ccccc3Br)n2)C(=O)CCCCCC(=O)NO)cc1
IC50 (HDAC1): 1.3 nM

Clc1ccc(Nc2ccncc2)cc1Cl
IC50 (Uracil-DNA glycosylase (UNG, Homo sapiens, UniProt P13051)): > 99000 nM

O=c1[nH]c2c(nnn2-c2ccccc2)c2ccc(F)cc12
IC50 (PARP10): > 10000 nM

C=C(C)[C@@H]1CC[C@]2(C)CC[C@]3(C)[C@H](CC[C@@H]4[C@@]5(C)CC[C@H](O)C(C)(C)[C@@H]5CC[C@]43C)[C@@H]12
IC50 (Seed linoleate 13S-lipoxygenase-1): 110000 nM

Cc1ccc(Cn2cc(-c3ccccc3C(N)=O)nn2)cc1
IC50 (PARP10): > 10000 nM

O=C(O[C@@H]1COC(=O)c2cc(O)c(O)c(O)c2-c2c(cc(O)c(O)c2O)C(=O)O[C@H]1[C@@H]1OC(=O)c2cc(O)c(O)c(O)c2-c2c(O)c(O)c(O)c3c2C(=O)O[C@H]1[C@@H]3O)c1cc(O)c(O)c(O)c1
IC50 (Seed linoleate 13S-lipoxygenase-1): 36200 nM

CCCOc1ccc(N(Cc2nc(-c3ccccc3)cs2)C(=O)CCCCCC(=O)NO)cc1
IC50 (HDAC1): 2.2 nM

Cc1ccc(Cn2nnc3c4cc(C)ccc4c(=O)[nH]c32)cc1
IC50 (PARP10): > 10000 nM

COc1ccc(N(Cc2csc(-c3ccc(Cl)cc3)n2)C(=O)CCCCCC(=O)NO)cc1
IC50 (HDAC1): 1 nM

O=C(NO)c1ccc(Cn2cnc3c(Nc4ccc(Cl)cc4)ncnc32)cc1
IC50 (HDAC1; fluorescence): 166 nM

COc1ccc(N(Cc2csc(-c3ccc(Br)cc3)n2)C(=O)CCCCCC(=O)NO)cc1
IC50 (HDAC1): 1 nM

O=c1[nH]c2c(nnn2Cc2ccccc2C(F)(F)F)c2ccccc12
IC50 (PARP10): > 10000 nM
